Test results from ChEMBL document CHEMBL1131111, “Synthesis and anti-HIV-1 activity of novel 2,3-dihydro-7H-thiazolo[3,2-a]pyrimidin-7-ones” (1998).

Columns and labels:
Type in all cases: functional
MT4 [1] = assay: Cytotoxic dose required to reduce the proliferation of normal uninfected MT-4 cells by 50%; conditions: Homo sapiens, read-out: CD50 (the source's name)
Outline: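 Cytotoxicity scored as concentration-dependent inhibition of proliferation of uninfected MT-4 cells by MTT assay. Cells grown in RPMI 1640 + 10% heat-inactivated FCS. CD50 is the mean of three independent determinations.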

MT4 [2] = assay: Selectivity index is the ratio between CD50 and IC50 values of the compound
Outline: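 Selectivity index calculated as CD50 (MTT, uninfected MT-4 cells) divided by ED50 (HIV-1 antigen ELISA, infected MT-4 cultures). Each value is the mean of three independent determinations.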

[3] = system: Human immunodeficiency virus 1; assay: Effective dose required for 50% inhibition of HIV-1 antigen production in MT-4 cultures

SMILES | CC50 (MT4 [1]) [µM] | SI (MT4 [2]) | ED50 [3] [µM]
Cc1cn([C@H]2C[C@H](N=[N+]=[N-])[C@@H](CO)O2)c(=O)[nH]c1=O [ZIDOVUDINE] | 52 | 1300 | 0.04
C=CCSc1nc(O)c(C(C)C)c(Cc2ccccc2)n1 | > 100 | >67 | 1.5
CCc1c(O)nc(SCC(OC)OC)nc1Cc1cccc2ccccc12 | > 100 | >3 | 32
CCOC1CSc2nc(=O)c(CC)c(Cc3cc(C)cc(C)c3)n21 (configuration not stated) | > 100 | >140 | 0.7
CCc1c(Cc2cc(C)cc(C)c2)n2c(nc1=O)SCC2OCCO (configuration not stated) | > 100 | >5 | 19
CCOC1CSc2nc(=O)c(CC)c(Cc3ccccc3)n21 (configuration not stated) | > 100 | >2 | 46
CCc1c(Cc2cc(C)cc(C)c2)n2c(nc1=O)SCC2OC (configuration not stated) | > 100 | >33 | 3
CCOC1CSc2nc(=O)c(C(C)C)c(Cc3ccccc3)n21 (configuration not stated) | > 100 | >1 | 100
C=CCSc1nc(O)c(CC)c(Cc2cc(C)cc(C)c2)n1 | 68 | 34 | 2
C=CCSc1nc(O)c(CC)c(Cc2ccccc2)n1 | > 100 | >67 | 1.5
COC(CSc1nc(O)c(C(C)C)c(Cc2ccccc2)n1)OC | 32 | 8 | 4
CCc1c(Cc2ccccc2)n2c(nc1=O)SCC2OC (configuration not stated) | > 100 | >3 | 36
CCOC(CSc1nc(O)c(CC)c(Cc2cc(C)cc(C)c2)n1)OCC | > 100 | >5 | 21
CCc1c(O)nc(SCC2OCCO2)nc1Cc1cc(C)cc(C)c1 | 37 | 12 | 3
CCOCn1c(Cc2ccccc2)c(C(C)C)c(=O)[nH]c1=O [EMIVIRINE] | – | 28000 | 0.005
CCc1c(Cc2cc(C)cc(C)c2)n2c(nc1=O)SCC2CBr (configuration not stated) | 46 | 16 | 2.8
